Bioassay records deposited in PubChem BioAssay by Broad Institute.
Rows were chosen to be rich in hits. Some 2.8% of all compounds tested hit in one or more screens of this group.
SIRT5 inh: SIRT5 desuccinylase inhibitors, primary screen, biochemical, fluorescence imaging, single point, set 5 | 1.1% of 330,000 active | inhibition, % at 15 µM | Purified SirT5, succinyl-peptide AMC, trypsin-coupled fluorescence; in the data active means inhibition above about 15%; inconclusive means no clear call, values can overlap the other calls
Target sequence (Q9NXA8 whole entry, looked up): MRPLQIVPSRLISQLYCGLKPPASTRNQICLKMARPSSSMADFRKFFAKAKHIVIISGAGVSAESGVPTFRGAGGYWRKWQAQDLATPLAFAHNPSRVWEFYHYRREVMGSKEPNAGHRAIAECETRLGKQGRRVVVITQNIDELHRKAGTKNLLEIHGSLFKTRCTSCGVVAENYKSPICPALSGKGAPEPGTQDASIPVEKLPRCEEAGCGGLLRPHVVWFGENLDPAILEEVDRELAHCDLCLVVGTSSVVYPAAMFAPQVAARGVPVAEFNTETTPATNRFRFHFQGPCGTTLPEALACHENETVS
E-selectin induc: E-selectin induction in HUVECs, primary screen, imaging, HUVEC, immunofluorescence imaging, single point. P16581. normalized: neutral wells 0, TNF-alpha wells 100. activation, % at 7.58 µM. 0.37% of 260,000 active. AID 686992, 2013;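 active means mean E-selectin-positive cell signal at least 10% of the positive control, reached in at least 60% of replicates, without over 20% cell loss; inconclusive means no rule given, readout overlaps actives, possibly toxicity-flagged; inactive means the rest, including those meeting only one limit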
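Material: HUVEC primary endothelial cells; Amount: 3,000 cells per well; Dosing: single concentration; Medium: EGM-2 growth medium on 0.1% gelatin-coated wells; Read-out basis: percent E-selectin-positive cells; Signal: immunofluorescence imaging; Control set: TNF-alpha, DMSO.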
DENV2 CPE: inhibitors of DENV2 cytopathic effect, primary screen, cell-based, plate reader, single concentration; DENV2-infected cells, cytopathic effect rescue; CPE inhibition, % at 9.99 µM; 1.7% of 350,000 active; in the data active means CPE inhibition above about 20%, passing the limit was not always enough; inconclusive means no clear call, values can overlap the other calls; tested in BHK-21 cells;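 further: 0% = median of neutral control wells and 100% = median of positive control wells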
* hit, by the source's call; u = inconclusive; x = not tested or not shown; ! = not confirmed by another sample.

SMILES	SIRT5 inh	E-selectin induc	DENV2 CPE
O=C(N[C@H]1CC[C@H](CCNC(=O)c2ccccc2F)O[C@@H]1CO)c1cnccn1	2	1	u
CCCNC(=O)N1CC2(C1)CN(C(=O)CC1CC1)[C@@H](CO)c1[nH]c3cc(OC)ccc3c12	x	0	1
O=C1c2ccccc2NC(c2ccc(-c3cccc(F)c3)o2)N1O (centres undefined)	-2	0	-3
CCCOP(=O)(c1ccc(N(C)C)cc1)C(Nc1ccccc1)c1ccc(N(C)C)cc1 (centres undefined)	29*	1	11
CC(=O)Nc1ccc(NC(=O)COc2ccc(Cl)cc2Cl)cc1	-6	48*	6
OC[C@H]1[C@@H]2c3ccccc3NC[C@@H]2N1Cc1ccccc1Cl	5	0	33*
CC(C)(O)c1cn([C@@H]2C[C@@H]3O[C@@H](CO)CC[C@@H]3O[C@@H]2CCc2ccc(-c3ccncc3)cc2)nn1	1	x	-2
C[C@H]1CN([C@@H](C)CO)C(=O)c2cc(NC(=O)CCCCCC(=O)Nc3ccccc3N)ccc2O[C@H]1CN(C)C(=O)Nc1ccccc1	x	0	-3
CC(=O)N1[C@H](CO)[C@H](c2ccc(C3=CCCCC3)cc2)[C@@H]1CNC(=O)CC1CC1	2	0	-11
C[C@H]1CN([C@@H](C)CO)C(=O)c2cc(C#CC3(O)CCCC3)cnc2O[C@H]1CN(C)C(=O)C1CCOCC1	-1	0	3
O=C(NC[C@@H]1CC[C@@H]2[C@@H](CN2S(=O)(=O)c2ccccc2)O1)NC1CCCCC1	1	x	13
COc1ccc2c3c(n(C)c2c1)[C@@H](CO)N(C(=O)CC1CC1)CC31CCN(C(=O)C2CCCC2)CC1	2	0	-3
COc1ccc(S(=O)(=O)N(C)C[C@H]2OCCCC[C@@H](C)Oc3ccc(NC(=O)Nc4ccc(C(F)(F)F)cc4)cc3C(=O)N([C@H](C)CO)C[C@@H]2C)cc1	-1	0	-11
O=C(C[C@H]1C=C[C@H](NC(=O)C2CCC2)[C@H](CO)O1)NCC1CC1	0	0	-6
O=C(C[C@H]1CC[C@H]2[C@@H](COC[C@@H](O)CN2C(=O)c2cnccn2)O1)NCc1ccc(F)cc1	4	0	-2
O=C(c1cccnc1)N1C[C@H]2[C@@H](c3ccccc31)[C@H](CO)N2C(=O)Nc1cccc(F)c1	0	0	-9
O=C(CCNC(=O)C1CCN(S(=O)(=O)c2ccccc2)CC1)NCc1ccccn1	-5	0	-1
CO[C@H]1CN(C)C(=O)c2ccc(NS(C)(=O)=O)cc2OC[C@H](C)N(CCC(F)(F)F)C[C@H]1C	0	0	14
CCN(CC)Cc1c(O)ccc2occ(C(=O)c3ccccc3)c12	x	x	12
C[C@@H]1CCCCO[C@H](CN(C)CC2CCCCC2)[C@@H](C)CN([C@H](C)CO)C(=O)c2cc(NS(=O)(=O)c3ccccc3)ccc2O1	-14	0	28*
CC(C)CCN1C(=O)c2ccccc2C1c1nnnn1-c1ccc2c(c1)OCCO2 (centres undefined)	25*	4	-2
O=C(C[C@H]1C=C[C@H](NC(=O)CC2CC2)[C@H](CO)O1)NCc1ccccc1	-2	0	18
Cc1ccc(S(=O)(=O)N[C@H]2C=C[C@@H](CC(=O)N3CCN(c4ccccc4)CC3)O[C@@H]2CO)cc1	1	0	8
Cc1cccc(N2C(=O)C3CCC(c4ccccc4)CC3C2=O)c1 (centres undefined)	-1	7	1
O=C(Cc1ccccc1)N1C[C@H]2[C@@H](c3ccccc31)[C@@H](CO)N2C(=O)C1CC1	-1	0	25*
SMILES	SIRT5 inh	E-selectin induc	DENV2 CPE
C[C@H]1CN([C@@H](C)CO)C(=O)c2cc(NC(=O)CCC(F)(F)F)ccc2O[C@H]1CN(C)Cc1ccc(C(F)(F)F)cc1	20*	19	u
C[C@@H]1CN([C@@H](C)CO)C(=O)Cc2cc(NS(=O)(=O)c3ccc(F)cc3)ccc2O[C@@H]1CN(C)C(=O)NC1CCCCC1	19*	0	-8
C[C@@H]1CN([C@@H](C)CO)C(=O)c2cc(C#C[C@@H](C)O)cnc2O[C@H]1CN(C)C(=O)Nc1ccc(F)cc1	-8	0	6
CN(C)S(=O)(=O)c1cccc(NC(=S)N/N=C/c2cc(Br)ccc2O)c1	29*	x	7
CN(C)C(=O)c1ccc(-c2ccccc2[C@@H]2[C@H](C#N)N(C(=O)C3CC3)[C@H]2CO)cc1	1	0	-5
O=S(=O)(c1ccc(=S)[nH]c1)N1CCN(Cc2ccccc2)CC1	0	-1	25*
CCC(=O)Nc1ccc2c(c1)OC[C@@H](C)N(Cc1cccnc1)C[C@H](C)[C@@H](OC)CN(C)C2=O	-2	0	48*
C[C@H]1CN([C@@H](C)CO)C(=O)c2cc(NC(=O)CCC(F)(F)F)ccc2O[C@H]1CN(C)S(=O)(=O)c1ccc(Cl)cc1	-3	0	73*
COc1ccc(S(=O)(=O)N(C)C[C@H]2OCCCC[C@@H](C)Oc3ccc(NS(=O)(=O)c4ccccc4)cc3C(=O)N([C@@H](C)CO)C[C@H]2C)cc1	9	x	56*
N#C[C@H]1[C@@H](c2ccccc2-c2cccc(F)c2)[C@@H](CO)N1C(=O)C1CCCCC1	-2	0	11
COc1ccc(S(=O)(=O)N(C)C[C@H]2OCCCC[C@@H](C)Oc3ccc(NS(=O)(=O)c4ccccc4)cc3C(=O)N([C@@H](C)CO)C[C@@H]2C)cc1	10	x	1
COc1cccc(C(=O)Nc2ccc3c(c2)C(=O)N(C)C[C@H](OC)[C@H](C)CN(CCc2ccccc2)[C@H](C)CO3)c1	11	0	9
O=C(CC1CC1)N1CC2(C1)[C@@H](c1ccccc1)[C@@H](CO)N2Cc1cccc(F)c1	19*	0	1
C[C@H]1CN([C@@H](C)CO)C(=O)c2cc(NC(=O)CCCCCC(=O)Nc3ccccc3N)ccc2O[C@H]1CN(C)Cc1ccc(-c2ccccc2)cc1	x	0	x
C[C@@H]1CN([C@@H](C)CO)C(=O)c2cccc(NC(=O)c3nc4ccccc4s3)c2O[C@@H]1CN(C)Cc1ccc(C(=O)O)cc1	-4	0	3
C[C@@H]1CCCCO[C@H](CN(C)C(=O)Nc2ccc(C(F)(F)F)cc2)[C@@H](C)CN([C@H](C)CO)C(=O)c2cc(NC(=O)C3CCCCC3)ccc2O1	1	0	0
O=C1N[C@@H](Cc2ccccc2)C(=O)N2[C@@H]1C[C@]1(Br)c3ccccc3N(S(=O)(=O)c3ccccc3)[C@H]21	-1	0	1
Cc1ccc(S(=O)(=O)N(C)C[C@H]2OCCCC[C@@H](C)Oc3ccc(NC(=O)CCC(F)(F)F)cc3C(=O)N([C@H](C)CO)C[C@H]2C)cc1	9	x	5
COc1ccc(C(CNC(=O)CCNC(=O)c2ccc(Br)cc2)N2CCOCC2)cc1 (centres undefined)	-3	0	39*
CCS(=O)(=O)N1CCC2(CC1)CN(S(=O)(=O)c1cccc(OC)c1)[C@@H](CO)c1[nH]c3cc(OC)ccc3c12	x	0	6
CO[C@H]1CN(C)C(=O)c2ccc(NC(=O)C3CC3)cc2OC[C@H](C)N(Cc2cncnc2)C[C@@H]1C	x	0	x
Cc1c(NC(=O)c2ccccc2NC(=O)c2ccccc2)cccc1C(=O)O	1	x	7
O=C(O)c1cc(N2C(=O)C3CCCCC3C2=O)ccc1NCc1cccnc1 (centres undefined)	21*	11	3
CCNC(=O)C[C@@H]1CC[C@@H]2[C@H](COc3ccc(NC(=O)c4cscn4)cc3C(=O)N2C)O1	-1	0	24*
